Laboratory results taken from ChEMBL document CHEMBL5325428 (Eur J Med Chem, 2023).

What was measured:
SARS-CoV-2 = assay: Antiviral activity against SARS-CoV-2 Wuhan-HU-1 infected in HEK293T cells assessed as inhibition of viral replication incubated for 30 hrs by luciferase reporter gene assay; type: functional, organism-based; settings: Severe acute respiratory syndrome coronavirus 2, Wuhan-HU-1, HEK-293T
Procedure, shortened: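 This is a non-infectious Wuhan-Hu-1 replicon system, not infectious virus. Replicon RNA was electroporated into 293T cells, which were then incubated for 30 h with compound at 2, 0.5, 0.1 and 0.02 µM or with 0.1% DMSO. Read-out was luciferase activity. Values are mean ± SD.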

[1] = Safety index, ratio of CC50 for cytotoxicity against human HEK293T cells to EC50 for antiviral activity against SARS-CoV-2 Wuhan-HU-1 infected in HEK293T cells; type: toxicity, cell-based; settings: read-out: Ratio CC50/EC50
Procedure, shortened: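 In vitro safety index was calculated as the 293T CC50 divided by the SARS-CoV-2 replicon EC50.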

[2] = Cytotoxicity against human HEK293T cells assessed as reduction in cell viability incubated for 72 hrs by CytoTox 96 nonradioactive assay; type: toxicity, cell-based, HEK-293T
[3] = target: Replicase polyprotein 1ab (Severe acute respiratory syndrome coronavirus 2, UniProt P0DTD1); assay: Inhibition of N-terminal His6-tagged full length SARS-CoV-2 3CLpro using FAM-SAVLQ as substrate preincubated with enzyme for 1 hr followed by susbtrate addition and measured after 1 hr by FRET assay
[4] = Inhibition of MERS-CoV 3CLpro using FAM-SAVLQ as substrate preincubated with enzyme for 1 hr followed by susbtrate addition and measured after 1 hr by FRET assay; design: species or system Middle East respiratory syndrome-related coronavirus

| SMILES | EC50 (SARS-CoV-2) [nM] | selectivity ratio [1] | CC50 at 72 h [2] [nM] | IC50 [3] [nM] | IC50 [4] [nM] |
| --- | --- | --- | --- | --- | --- |
| CC(C)C[C@H](NC(=O)OCC(C)(C)Sc1cccc(F)c1)C(=O)N[C@@H](C[C@@H]1CCNC1=O)C(O)S(=O)(=O)O (stereo not given in full) | 10 | 3330 | > 50000 | 130 |  |
| CC(C)C[C@H](NC(=O)OCC(C)(C)Sc1nc2ccccc2[nH]1)C(=O)N[C@@H](C[C@@H]1CCNC1=O)C(O)S(=O)(=O)O (stereo not given in full) |  |  | > 50000 |  | 210 |
| CC(C)C[C@H](NC(=O)OCC(C)(C)Sc1ccccc1)C(=O)N[C@@H](C[C@@H]1CCNC1=O)C(O)S(=O)(=O)O (stereo not given in full) | 10 | 3330 | > 50000 | 90 |  |
| [2H]C([2H])(OC(=O)N[C@@H](CC(C)C)C(=O)N[C@@H](C[C@@H]1CCNC1=O)C(O)S(=O)(=O)[O-])C(C)(C)Oc1ccc(Cl)cc1.[Na+] (stereo not given in full) | 12 | 3330 | > 50000 | 170 | 20 |
| CC(C)C[C@H](NC(=O)OCC(C)(C)Sc1cccc(F)c1)C(=O)N[C@H](C=O)C[C@@H]1CCNC1=O | 9 | 3330 | > 50000 | 140 | 100 |
| CC(C)C[C@H](NC(=O)OCC(C)(C)Sc1nc2ccccc2[nH]1)C(=O)N[C@H](C=O)C[C@@H]1CCNC1=O |  |  | > 50000 | 300 | 120 |
| CC(C)C[C@H](NC(=O)OCC(C)(C)S(=O)(=O)c1ccccc1)C(=O)N[C@@H](C[C@@H]1CCNC1=O)C(O)S(=O)(=O)O (stereo not given in full) |  |  | > 50000 | 200 | 280 |
| CC(C)C[C@H](NC(=O)OCC(C)(C)Sc1ccc(F)cc1)C(=O)N[C@H](C=O)C[C@@H]1CCNC1=O |  |  | > 50000 | 170 | 190 |
| CC(C)C[C@H](NC(=O)OCCSc1ccccc1)C(=O)N[C@@H](C[C@@H]1CCNC1=O)C(O)S(=O)(=O)O (stereo not given in full) |  |  | > 50000 | 310 | 140 |
| CC(C)C[C@H](NC(=O)OCC(C)(C)Oc1cccc(F)c1)C(=O)N[C@@H](C[C@@H]1CCNC1=O)C(O)S(=O)(=O)O (stereo not given in full) |  |  | > 50000 | 120 | 40 |
| CC(C)C[C@H](NC(=O)OCC(C)(C)[S+]([O-])c1ccccc1)C(=O)N[C@H](C=O)C[C@@H]1CCNC1=O (mixture of isomers) |  |  | > 50000 | 330 | 190 |
| CC(C)C[C@H](NC(=O)OCCSc1ccccc1)C(=O)N[C@H](C=O)C[C@@H]1CCNC1=O |  |  | > 50000 | 320 | 140 |
| CC(C)C[C@H](NC(=O)OCC(C)(C)Oc1ccccc1)C(=O)N[C@@H](C[C@@H]1CCNC1=O)C(O)S(=O)(=O)O (stereo not given in full) |  |  | > 50000 | 240 | 20 |
| CC(C)C[C@H](NC(=O)OCC(C)(O)c1cccc(Cl)c1)C(=O)N[C@H](C=O)C[C@@H]1CCNC1=O (mixture of isomers) | 25 |  | > 50000 | 290 | 120 |
| CC(C)C[C@H](NC(=O)OCC(C)(C)Sc1ccccc1)C(=O)N[C@@H](C[C@@H]1CCNC1=O)C(O)(C(=O)NC1CC1)S(=O)(=O)O (stereo not given in full) | 70 |  | > 50000 | 450 | 180 |
| [2H]C([2H])(OC(=O)N[C@@H](CC(C)C)C(=O)N[C@@H](C[C@@H]1CCNC1=O)C(O)S(=O)(=O)[O-])C(C)(C)Sc1ccccc1.[Na+] (stereo not given in full) | 12 | 3330 | > 50000 | 310 | 40 |

| SMILES | EC50 (SARS-CoV-2) [nM] | selectivity ratio [1] | CC50 at 72 h [2] [nM] | IC50 [3] [nM] | IC50 [4] [nM] |
| --- | --- | --- | --- | --- | --- |
| CC(C)C[C@H](NC(=O)OCc1ccccc1)C(=O)N[C@H](C=O)C[C@@H]1CCNC1=O | 31 |  | […] |  | 280 |
| CC(C)C[C@H](NC(=O)OCC(C)(C)[S+]([O-])c1ccccc1)C(=O)N[C@@H](C[C@@H]1CCNC1=O)C(O)S(=O)(=O)O (mixture of isomers) |  |  | > 50000 | 350 | 250 |
| CC(C)C[C@H](NC(=O)OCC(C)(C)Oc1cccc(Cl)c1)C(=O)N[C@@H](C[C@@H]1CCNC1=O)C(O)S(=O)(=O)O (stereo not given in full) | 14 | 3330 | > 50000 | 210 | 20 |
| CC(C)C[C@H](NC(=O)OCC(C)(C)Oc1ccc(Cl)cc1)C(=O)N[C@H](C=O)C[C@@H]1CCNC1=O |  |  | > 50000 | 460 | 20 |
| [2H]C([2H])(OC(=O)N[C@@H](CC(C)C)C(=O)N[C@@H](C[C@@H]1CCNC1=O)C(O)S(=O)(=O)[O-])C(C)(C)Oc1cccc(Cl)c1.[Na+] (stereo not given in full) |  |  | > 50000 | 280 | 70 |
| CC(C)C[C@H](NC(=O)OCC(C)(C)S(=O)(=O)c1ccccc1)C(=O)N[C@H](C=O)C[C@@H]1CCNC1=O |  |  | > 50000 | 190 | 260 |
| CC(C)C[C@H](NC(=O)OCC(C)(C)Oc1ccccc1)C(=O)N[C@H](C=O)C[C@@H]1CCNC1=O |  |  | > 50000 | 310 | 40 |
| CC(C)C[C@H](NC(=O)OCC(C)(C)Oc1ccc(F)cc1)C(=O)N[C@@H](C[C@@H]1CCNC1=O)C(O)S(=O)(=O)O (stereo not given in full) |  |  | > 50000 | 230 | 40 |
| [2H]C([2H])(OC(=O)N[C@@H](CC(C)C)C(=O)N[C@H](C=O)C[C@@H]1CCNC1=O)C(C)(C)Oc1cccc(Cl)c1 |  |  | > 50000 | 300 | 40 |
| CC(C)C[C@H](NC(=O)OCC(C)(O)c1cccc(Cl)c1)C(=O)N[C@@H](C[C@@H]1CCNC1=O)C(O)S(=O)(=O)O (mixture of isomers) | 25 |  | > 50000 | 320 | 100 |
| CC(C)C[C@H](NC(=O)OCc1ccccc1)C(=O)N[C@@H](C[C@@H]1CCNC1=O)C(O)S(=O)(=O)O (stereo not given in full) | 27 |  |  |  |  |
| CC(C)C[C@H](NC(=O)OCC(C)(C)Sc1cccc(Cl)c1)C(=O)N[C@@H](C[C@@H]1CCNC1=O)C(O)S(=O)(=O)O (stereo not given in full) | 11 | 3330 | > 50000 | 170 | 100 |
| CC(C)C[C@H](NC(=O)OCC(C)(C)Oc1ccc(Cl)cc1)C(=O)N[C@@H](C[C@@H]1CCNC1=O)C(O)S(=O)(=O)O (stereo not given in full) |  |  | > 50000 | 340 | 110 |
| CC(C)C[C@H](NC(=O)OCC(C)(C)Sc1ccc(F)cc1)C(=O)N[C@@H](C[C@@H]1CCNC1=O)C(O)S(=O)(=O)O (stereo not given in full) |  |  | > 50000 | 270 | 150 |
| CC(C)C[C@H](NC(=O)OCC(C)(C)Oc1cccc(F)c1)C(=O)N[C@H](C=O)C[C@@H]1CCNC1=O |  |  | > 50000 | 200 | 50 |
